PMC7299768 (Journal of controlled release : official journal of the …, 2020)

Columns and labels:
Drug loading efficiency = type: physicochemical; settings: (encapsulated drug/total drug) x100%; natural lipid NPs
In short: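 Loading into natural-lipid nanoparticles measured by dialysis in 10 K MWCO mini devices pre-equilibrated with release medium (3% MeOH, 0.1% Polysorbate 80 in PBS, pH 7.4). Entrapped drug is apical minus basal concentration; free drug is basal concentration. Quantified by HPLC-UV (C18 column, 282 nm). Efficiency = encapsulated/total drug ×100%, from three batches.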

[1] = Pharmacokinetics and tissue bio-distribution after single oral administration; type: in vivo, C57BL/6J mice; settings: for Level in most of the blood samples: after oral free-6-S or 6-S-NL 5 mg/kg
In short: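 Single oral gavage of 5 mg/kg to fasted (4 h) female C57BL/6J mice, as free test compound in 0.5% CMC-Na/PBS or as lipid nanoparticles in PBS. Sparse sampling, 3 mice/time point: blood (K₂EDTA) 5 min–8 h; stomach, small intestine, colon, liver and kidney 15 min–8 h. Acetonitrile precipitation, LC-MS/MS (MRM) of parent and metabolites. Cmax and Tmax observed; T1/2 = ln2/k.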

inflamed Raw 264.7 cells = experiment: In vitro anti-inflammation assay; type: cell-based; settings: 1.0 μg/mL; for IL-1β gene expression / IL-6 gene expression / IL-10 gene expression / TNF-α gene expression: LPS-inflamed Raw 264.7 cells, RT-PCR; for Anti-inflammatory activities compared with 6-shogaol: inflamed Raw 264.7 cells
wounded Caco-2 BBE cells = experiment: In vitro wound-healing assay; type: cell-based; settings: 0.6 mL of 1.0 μg/mL solution; ECIS
In short: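 Caco-2 BBE cells were grown on ECIS 8W1E electrode plates in humidified 5% CO₂. At confluence, medium with or without test compound (1.0 μg/mL) or control formulation was added. Monolayers were wounded by a 30 s pulse (40 kHz, 4.5 V), and recovery was followed as impedance, with resistance measured at 500 Hz and 1 V.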

[2] = cited from earlier work
[3] = oral 5 mg/kg, compared to the 6-S-NL group

Drug loading efficiency (Drug loading efficiency) | Level in most of the blood samples [1] | Healing of wounded Caco-2 epithelial monolayers compared with 6-shogaol (wounded Caco-2 BBE cells) | Tmax of 6-shogaol in the colon ([1]; oral 5 mg/kg) | M13 concentrations in the small intestine, comparison ([1]; oral 5 mg/kg, compared to 6-S-NL) | AUC values of M2 and M13 in liver and kidney tissues, comparison [1, 3] | Exposure (AUC) of 6-shogaol in stomach and small intestine tissues, comparison [1, 3] | Compound | IL-1β gene expression (inflamed Raw 264.7 cells) | IL-6 gene expression (inflamed Raw 264.7 cells) | IL-10 gene expression (inflamed Raw 264.7 cells) | TNF-α gene expression (inflamed Raw 264.7 cells) | Anti-inflammatory activities compared with 6-shogaol (inflamed Raw 264.7 cells) | Effective 6-shogaol concentration in vitro [2]
91.3 ± 3.1% | below the LLOQ | healed significantly faster |  |  |  |  | CCCCCC(CC(=O)CCc1ccc(O)c(OC)c1)SC[C@H](N)C(=O)O (stereo partly shown) [M2] | down-regulate | down-regulate | up-regulate | down-regulate | higher | 
83.3 ± 1.9% | below the LLOQ | healed significantly faster |  |  |  |  | CCCCCC(CC(=O)CCc1ccc(O)c(OC)c1)SC[C@H](NC(=O)CC[C@H](N)C(=O)O)C(=O)NCC(=O)O (stereo partly shown) [M13] | down-regulate | down-regulate | up-regulate | down-regulate | higher | 
89.1 ± 2.6% |  |  | 1.5 h | higher | higher | significantly higher | CCCCC/C=C/C(=O)CCc1ccc(O)c(OC)c1 [6-shogaol] |  |  |  |  |  | about 1 μg/mL
